Laboratory results taken from ChEMBL document CHEMBL3352336, “Discovery libraries targeting the major enzyme classes: the serine hydrolases” (Bioorg Med Chem Lett, 2014).

Experiments:
[1] = Retention time of the compound; assay type: physicochemical
[2] = target: T1, Fatty-acid amide hydrolase 1 (Rattus norvegicus, UniProt P97612); assay: Inhibition of recombinant rat FAAH preincubated for 3 hrs
T1 sequence (P97612 whole entry): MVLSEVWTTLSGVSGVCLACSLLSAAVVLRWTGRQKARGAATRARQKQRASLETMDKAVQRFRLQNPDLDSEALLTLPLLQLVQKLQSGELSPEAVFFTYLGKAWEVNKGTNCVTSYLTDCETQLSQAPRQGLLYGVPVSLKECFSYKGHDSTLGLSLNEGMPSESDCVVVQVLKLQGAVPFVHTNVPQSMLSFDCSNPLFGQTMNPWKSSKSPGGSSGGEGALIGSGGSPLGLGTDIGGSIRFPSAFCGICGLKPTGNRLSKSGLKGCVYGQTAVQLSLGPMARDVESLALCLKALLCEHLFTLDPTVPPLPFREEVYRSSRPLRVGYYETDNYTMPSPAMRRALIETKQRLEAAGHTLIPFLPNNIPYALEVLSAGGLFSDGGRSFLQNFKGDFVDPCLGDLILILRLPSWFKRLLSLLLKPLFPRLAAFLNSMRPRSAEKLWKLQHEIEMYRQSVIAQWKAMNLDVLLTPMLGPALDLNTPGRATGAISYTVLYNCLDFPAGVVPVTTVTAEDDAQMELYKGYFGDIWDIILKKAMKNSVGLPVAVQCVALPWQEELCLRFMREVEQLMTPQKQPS
In short: (§1)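 Recombinant FAAH (rFAAH) was preincubated with the inhibitor for 3 h before activity was measured. Results are reported as an apparent Ki in nM.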

[3] = target: T1, Fatty-acid amide hydrolase 1; assay: Irreversible inhibition of recombinant rat FAAH preincubated for 3 hrs; in short: as §1

Compound	Retention_time [1] [min]	Ki [2] [nM]	Ki [3] [nM]
CC(C)(C)OC(=O)N1CCCN(C(=O)n2cc(C#N)cn2)CC1	3.792	–	–
O=C(NCc1ccc2ccccc2c1)n1cccn1	4.106	–	–
N#Cc1cnn(C(=O)Nc2ccc3ccccc3c2)c1	3.965	–	–
N#Cc1cnn(C(=O)CCCCc2ccccc2)c1	3.702	–	–
Cc1cnn(C(=O)CCCCCc2ccccc2)c1	4.2	> 5000	–
N#Cc1cnn(C(=O)Cc2ccc(-c3ccccc3)cc2)c1	3.977	–	–
O=C(N1CCN(Cc2ccc3ccccc3c2)CC1)n1cc(Br)cn1	3.989	–	0.47
Cc1ccc(COC(=O)n2cc(C)cn2)cc1	4.122	–	–
O=C(NCc1ccc(Oc2ccccc2)cc1)n1cccn1	3.987	–	–
O=C(N1CCN(Cc2ccc(OCc3ccccc3)cc2)CC1)n1cccn1	3.929	10	–
CN(CCN(C)C(=O)n1cccn1)C(=O)OC(C)(C)C	3.884	–	–
N#Cc1cnn(C(=O)Cc2ccc3ccccc3c2)c1	3.906	–	–
O=C(N1CCN(Cc2ccc3ccccc3c2)CC1)n1cccn1	3.791	–	9.8
CC(C)(C)OC(=O)N1CCCN(C(=O)n2cccn2)CC1	3.518	–	–
Cc1cnn(C(=O)OCc2ccc(Oc3ccccc3)cc2)c1	3.899	–	–
O=C(OCc1ccc(OCc2ccccc2)cc1)n1cccn1	3.905	–	–
O=C(CCCCCc1ccccc1)n1cccn1	4.199	> 5000	–
Cc1ccc(CNC(=O)n2cc(C)cn2)cc1	4.11	–	–
O=C(NCc1ccc(OCc2ccccc2)cc1)n1cccn1	3.896	–	–
Cc1cnn(C(=O)OCCCCCc2ccccc2)c1	4.104	–	–
N#Cc1cnn(C(=O)NCCCc2ccccc2)c1	3.915	–	–
Cc1cnn(C(=O)N2CCN(Cc3ccc(Oc4ccccc4)cc3)CC2)c1	3.987	–	210
N#Cc1cnn(C(=O)NCCCCc2ccccc2)c1	3.746	42	–
N#Cc1cnn(C(=O)NCc2ccc(Oc3ccccc3)cc2)c1	4.022	–	–

Compound	Retention_time [1] [min]	Ki [2] [nM]	Ki [3] [nM]
Cc1cnn(C(=O)Oc2ccc3ccccc3c2)c1	3.954	–	–
O=C(NCCCCc1ccccc1)n1cccn1	3.955	290	–
Cc1cnn(C(=O)N(C)CCN(C)C(=O)OC(C)(C)C)c1	3.969	–	–
O=C(Cc1ccc2ccccc2c1)n1cccn1	3.788	–	–
O=C(NCCCc1ccccc1)n1cccn1	3.989	–	–
COC(=O)c1cnn(C(=O)N2CCN(Cc3ccc4ccccc4c3)CC2)c1	3.999	–	0.36
Cc1cnn(C(=O)NCc2ccc(Oc3ccccc3)cc2)c1	3.992	–	–
Cc1cnn(C(=O)Nc2ccc3ccccc3c2)c1	3.9	–	–
Cc1cnn(C(=O)N2CCN(C(=O)OC(C)(C)C)CC2)c1	3.784	850	–
N#Cc1cnn(C(=O)OCc2ccc(-c3ccccc3)cc2)c1	4.103	–	–
N#Cc1cnn(C(=O)N2CCN(Cc3ccccc3)CC2)c1	3.899	75	–
CC(C)(C)OC(=O)N1CCN(C(=O)n2cc(C#N)cn2)CC1	3.946	55	–
Cc1cnn(C(=O)N2CCN(Cc3ccc(-c4ccccc4)cc3)CC2)c1	3.899	170	–
Cc1ccc(CNC(=O)n2cccn2)cc1	4.104	–	–
O=C(Oc1ccc2ccccc2c1)n1cccn1	3.96	–	–
N#Cc1cnn(C(=O)NCc2ccc(OCc3ccccc3)cc2)c1	3.877	–	–
Cc1cnn(C(=O)NCc2ccc3ccccc3c2)c1	4.243	–	–
O=C(OCc1ccc(Oc2ccccc2)cc1)n1cccn1	3.989	–	–
N#Cc1cnn(C(=O)NCc2ccc(-c3ccccc3)cc2)c1	3.897	–	–
Cc1cnn(C(=O)N2CCCCC2)c1	3.933	> 1000	–
N#Cc1cnn(C(=O)N2CCN(Cc3ccc(-c4ccccc4)cc3)CC2)c1	3.877	0.19	–
N#Cc1cnn(C(=O)OCCCCCc2ccccc2)c1	4.274	–	–
Cc1cnn(C(=O)Cc2ccc(-c3ccccc3)cc2)c1	3.467	–	–
N#Cc1cnn(C(=O)OCc2ccc(Oc3ccccc3)cc2)c1	3.92	–	–

Compound	Retention_time [1] [min]	Ki [2] [nM]	Ki [3] [nM]
Cc1cnn(C(=O)Cc2ccc3ccccc3c2)c1	3.992	–	–
N#Cc1cnn(C(=O)OCCCc2ccccc2)c1	3.927	–	–
O=C(N1CCCCC1)n1cccn1	3.484	750	–
N#Cc1cnn(C(=O)NCCCCCc2ccccc2)c1	4.125	–	–
N#Cc1cnn(C(=O)CCCCCc2ccccc2)c1	3.998	> 5000	–
O=C(NCc1ccc(-c2ccccc2)cc1)n1cccn1	3.944	–	–
O=C(N1CCN(Cc2ccc3ccccc3c2)CC1)n1cc(I)cn1	3.844	–	0.29
O=C(Cc1ccc(-c2ccccc2)cc1)n1cccn1	4.1	–	–
O=C(CCCCc1ccccc1)n1cccn1	3.977	–	–
O=C(OCc1ccc2ccccc2c1)n1cccn1	4.008	–	–
CN(CCN(C)C(=O)n1cc(C#N)cn1)C(=O)OC(C)(C)C	3.791	–	–
N#Cc1cnn(C(=O)N2CCCCC2)c1	3.824	80	–
O=C(N1CCN(Cc2ccccc2)CC1)n1cccn1	3.894	180	–
N#Cc1cnn(C(=O)OCc2ccc(OCc3ccccc3)cc2)c1	3.912	–	–
N#Cc1cnn(C(=O)N2CCN(Cc3ccc(OCc4ccccc4)cc3)CC2)c1	3.787	0.16	–
Cc1cnn(C(=O)OCc2ccc(-c3ccccc3)cc2)c1	4.102	–	–
N#Cc1cnn(C(=O)N2CCN(Cc3ccc4ccccc4c3)CC2)c1	3.915	–	0.16
N#Cc1cnn(C(=O)OCCCCc2ccccc2)c1	3.762	210	–
CC(C)(C)OC(=O)N1CCN(C(=O)n2cccn2)CC1	3.92	340	–
Cc1cnn(C(=O)NCCCCCc2ccccc2)c1	4.178	–	–
O=C(N1CCN(Cc2ccc(-c3ccccc3)cc2)CC1)n1cccn1	3.897	12	–
Cc1cnn(C(=O)NCc2ccc(-c3ccccc3)cc2)c1	3.907	–	–
O=C(OCc1ccc(-c2ccccc2)cc1)n1cccn1	3.999	–	–
O=C(NCCCCCc1ccccc1)n1cccn1	4.011	–	–

Compound	Retention_time [1] [min]	Ki [2] [nM]	Ki [3] [nM]
O=C(OCCCCc1ccccc1)n1cccn1	3.779	710	–
Cc1cnn(C(=O)OCc2ccc3ccccc3c2)c1	3.998	–	–
N#Cc1cnn(C(=O)Oc2ccc3ccccc3c2)c1	3.9	–	–
Cc1cnn(C(=O)N2CCN(Cc3ccc(OCc4ccccc4)cc3)CC2)c1	3.899	100	–
O=C(OCCCCCc1ccccc1)n1cccn1	4.159	–	–
Cc1cnn(C(=O)N2CCCN(C(=O)OC(C)(C)C)CC2)c1	3.959	–	–
O=C(OCCCc1ccccc1)n1cccn1	3.669	–	–
Cc1cnn(C(=O)OCCCc2ccccc2)c1	3.69	–	–
Cc1cnn(C(=O)OCCCCc2ccccc2)c1	3.988	> 5000	–
N#Cc1cnn(C(=O)N2CCN(Cc3ccc(Oc4ccccc4)cc3)CC2)c1	3.927	–	0.1
Cc1cnn(C(=O)CCCCc2ccccc2)c1	3.687	–	–
Cc1cnn(C(=O)NCCCCc2ccccc2)c1	3.713	550	–
O=C(N1CCN(Cc2ccc(Oc3ccccc3)cc2)CC1)n1cccn1	3.893	–	9.2
Cc1ccc(COC(=O)n2cc(C#N)cn2)cc1	3.988	–	–
Cc1cnn(C(=O)NCCCc2ccccc2)c1	3.616	–	–
Cc1cnn(C(=O)N2CCN(Cc3ccc4ccccc4c3)CC2)c1	3.896	–	130
N#Cc1cnn(C(=O)OCc2ccc3ccccc3c2)c1	3.689	–	–
Cc1cnn(C(=O)NCc2ccc(OCc3ccccc3)cc2)c1	3.876	–	–
Cc1cnn(C(=O)OCc2ccc(OCc3ccccc3)cc2)c1	3.91	–	–
N#Cc1cnn(C(=O)NCc2ccc3ccccc3c2)c1	4.14	–	–
Cc1ccc(CNC(=O)n2cc(C#N)cn2)cc1	3.97	–	–
Cc1ccc(COC(=O)n2cccn2)cc1	4.1	–	–
O=C(Nc1ccc2ccccc2c1)n1cccn1	3.895	–	–
Cc1cnn(C(=O)N2CCN(Cc3ccccc3)CC2)c1	4.201	250	–
